Assay outcomes: PubChem BioAssay, several laboratories
Compounds with a hit are over-represented: about 1.5% of the library has one in this group of screens.
STAT3 inh: IL-6 driven STAT3 reporter inhibitors, primary screen, U3A cells, luciferase, luminescence, MLSCN library. inhibition, % at 5.5 µM. IL-6 STAT3-luciferase reporter; host cell line lacks STAT1. 190,000 compounds, 0.89% hits. AID 862, 2007;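 active = inhibition above the mean inhibition across all screened compounds plus 3 SD, cut at about 44% in these data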;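 also: 0% = DMSO only wells and 100% = 100 µM nifuroxazide control wells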
Platelet DG rel: inhibitors of platelet dense granule secretion, primary screen, cell-based, MLPCN, human platelets; inhibition, %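 (compounds screened at 7.5 µM in platelet-rich plasma)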; human platelet-rich plasma, SFLLRN dense granule ATP release, luminescence; 300,000 compounds, 0.22% hits;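 active = mean replicate score, as percent of positive control, at or above 50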
Lipid droplet: inhibitors of hepatocyte lipid droplet formation, primary screen, imaging, high-throughput imaging, BODIPY stain; AML12 mouse hepatocytes, oleate lipid droplets; inhibition, % at 6.5 µM; 240,000 compounds, 0.4% hits; AID 1656, 2009;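 active = lipid droplet intensity inhibited by at least 50%, with more than 500 cells counted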
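Test system: AML12 mouse liver cells; schedule: overnight exposure; technique: high-content imaging of BODIPY-stained droplets and DAPI nuclei; read-out: % inhibition of corrected integrated BODIPY droplet signal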
TAG inh: inhibitors of triacylglycerol accumulation, primary screen, cell-based, uHTS, fluorescence, H9c2; H9c2 cells, Nile Red lipid (TAG) fluorescence; cells loaded with 200 µM oleic acid; inhibition, % at 12.5 µM; 230,000 compounds, 0.66% hits; AID 651582, 2012;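 active = pattern-corrected inhibition of lipid staining of at least 50% with the nuclear-stain viability signal not falling by more than 50%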;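 also: 0% = DMSO wells and 100% = triacsin C control wells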
PPC-1+TRAIL kill: compounds killing PPC-1 cancer cells with TRAIL present, primary screen, TRAIL potentiator project, ATPLite luminescence, uHTS; PPC-1 cells + TRAIL, ATPLite viability luminescence; cell killing (% activity), % at 4 µM or 5 µM; 220,000 compounds, 0.41% hits; AID 1443, 2008;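 active = cell killing above 50% in the first pass at 4 µM, then a duplicate retest at 5 µM averaging 50% or more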;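 also: plate controls were cells with TRAIL plus DMSO for no effect and medium-only wells lacking cells for full effect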
STAT1 blocker: STAT1 signaling inhibitors, primary screen, cell-based, HTS, luciferase reporter; NIH 3T3 STAT1-luciferase reporter, IFN-gamma, luminescence; inhibition, % at 5.5 µM; 200,000 compounds, 0.35% hits; AID 920, 2007;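 active = inhibition above a set limit, the mean inhibition across all tested compounds plus 3 SD, cut at about 34% in these data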;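 also: 0% = IFN-gamma with DMSO and 100% = IFN-gamma with 300 µM nifuroxazide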
Lipid drop inh: hepatocyte lipid droplet accumulation inhibitors, confirmation, imaging, AML12 mouse hepatocytes, single concentration, high-content; BODIPY lipid droplet imaging; droplets induced with 100 µM oleic acid; 870 compounds, 65% hits; inhibition, % at 5.2 µM; shares compounds with Lipid droplet; AID 463183, 2010;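 active = inhibition of lipid droplet metric at least 50%, with more than 300 cells in each of four replicates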;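 also: plate controls were DMSO with oleic acid for no effect and 5 µM Triacsin-C for full effect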
AML12 cytotox: AML12 hepatocyte cytotoxicity, counter-screen for hepatic lipid droplet formation project, imaging, DAPI nuclear morphology imaging; shares compounds with Lipid droplet; AID 463200, 2010; z-score at 5 µM; 870 compounds, 3% hits; AML12 mouse hepatocytes; stronger effect = higher value; cells fed 100 µM oleate overnight; in the data active = z-score above about 6.3;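 also: compound exposure lasted overnight at 37 °C before fixation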
AML12 tox ATP: AML12 hepatocyte cytotoxicity, confirmation, cytotoxicity control for hepatic lipid droplet formation project, cell-based, single concentration; shares compounds with Lipid droplet; AML12 mouse hepatocyte viability, ATP luminescence; cells loaded with 100 µM oleic acid; cytotoxicity, % at 50 µM; 530 tested, under 10 active; AID 463219, 2010;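 active = cytotoxicity above 50% in each of four replicates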;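 also: compound exposure lasted overnight at 37 °C before the ATP read; 0% = DMSO-treated cells and 100% = wells with no cells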
Starred values were filed as active, the others as inactive; . = no result shown.

SMILES | STAT3 inh | Platelet DG rel | Lipid droplet | TAG inh | PPC-1+TRAIL kill | STAT1 blocker | Lipid drop inh | AML12 cytotox | AML12 tox ATP
COC(=O)C1=C(C(=O)OC)SC(=C2C(=S)C(C)(C)N(C(=O)C(C)C)c3ccccc32)S1 | -1.5 | -10.1 | 56.8* | . | 3.4 | 2.2 | 102.1* | 0.568 | 16.5
Cc1cc(N2CCOCC2)n2nc(C)c(-c3ccc(Cl)cc3)c2n1 | . | 9.7 | 97.5* | . | . | . | 109.8* | 0.255 | 11.0
C=CCNc1ncnc2c1ncn2[C@H]1CN(Cc2ccc(-c3ccccc3)cc2)C[C@@H](CO)O1 | . | . | . | 4.0 | . | . | . | . | .
Oc1c(/C=C/C=C/C=Nc2ccccc2)sc(=S)n1Cc1ccccc1 | . | 7.2 | 74.3* | 5.0 | -5.5 | . | 75.7* | 0.807 | 27.7
Cc1cc(C)cc(C(=O)NCC(=O)OCC(=O)NC2CC2)c1 | . | . | . | -6.0 | . | . | . | . | .
Cn1c(N)c(C#N)c(-c2ccccc2)c(C#N)c1=O | . | . | . | -0.5 | . | . | . | . | .
Cc1ccc(NC(=O)COC(=O)c2ccco2)cc1 | 2.0 | 3.9 | 7.7 | . | 6.5 | -5.4 | . | . | .
COc1cccc(CNC(=O)CCCc2c[nH]c3ccccc23)c1 | . | 1.3 | 63.7* | 21.6 | . | . | 69.3* | 0.224 | 17.1
O=C(O)c1ccccc1NC(=O)C1CCN(S(=O)(=O)c2ccc3c(c2)OCCO3)CC1 | . | . | . | -4.9 | . | . | . | . | .
CCOC(=O)C1CCN(c2ncnc3c2cnn3-c2ccc(OC)cc2)CC1 | 14.9 | . | -0.3 | . | . | -12.9 | . | . | .
C/C=C(/C)C(=O)O[C@@H]1[C@H](OC(=O)C=C(C)C)c2c(ccc3ccc(=O)oc23)OC1(C)C | -6.3 | -2.4 | 53.7* | -14.7 | 21.7 | 3.9 | -31.6 | -0.539 | .
Cc1c(Cl)sn(-c2ccc(Cl)cc2)c1=O | 6.6 | . | 59.0* | 106.1 | 42.7 | -20.6 | -12.5 | 10.8* | .
C#CCOCCOCCOCCNc1nc(N2CCOCC2)nc(N2CCN(C(=O)[C@H]([C@@H](C)CC)n3cc([C@@H](N)Cc4ccc(O)cc4)nn3)CC2)n1 | . | -2.6 | 55.0* | 44.5 | 14.1 | 2.4 | 13.3 | -0.697 | .
COc1ccc(NC2=NC(=S)N(c3cccc(C)c3)C23CCCCC3)cc1 | 8.5 | 1.2 | -2.4 | -6.7 | 11.4 | -0.7 | . | . | .
CN(C1=C(NC(=O)c2ccc(Cl)cc2)C(=O)c2ccccc2C1=O)c1ccccc1 | -16.8 | 6.3 | 68.8* | . | 19.7 | 4.3 | 90.6* | -0.926 | .
COc1n[nH]c(C(=O)Nc2cc(Cl)ccc2Cl)c1[N+](=O)[O-] | 2.0 | 5.7 | -0.7 | . | 15.6 | 2.1 | . | . | .
CCCn1c(O)c(C=Nc2ccccc2)sc1=S | 7.6 | -1.8 | -1.9 | -3.9 | -1.1 | -43.1 | . | . | .
Cc1cc(N2CCN(C)CC2)n2nc(-c3ccc(Cl)cc3)nc2n1 | . | -5.9 | 61.1* | . | 7.1 | . | 21.6 | -0.265 | .
COc1ccc(OC)c(NC(=O)c2cc3oc4ccccc4c3cc2O)c1 | . | -2.9 | 108.2* | . | 15.1 | . | 17.9 | 0.111 | .
Cc1cc2nn(-c3ccc(Cl)cc3)nc2cc1N | . | 2.6 | 62.5* | . | . | . | 72.7* | 0.243 | 48.8
CC(C)(C)CN1CCN(Cc2cccnc2)CC1CCO (stereo unspecified) | . | -2.3 | -2.2 | -25.8 | . | . | . | . | .
COc1ccc(OC)c(CCNC(=O)C(C)n2nc(C)c3c(C)n(-c4ccc(C)cc4)nc3c2=O)c1 (stereo unspecified) | . | -4.7 | 60.3* | . | . | . | 99.3* | -0.0521 | 22.5
